What was measured:
[1] = Metabolic stability in brain heart infusion medium up to 24 hrs by HPLC analysis; assay type: ADME, tissue-based
How it was run: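 Prodrug was incubated in BHI medium without bacteria under anaerobic conditions at pH 7.4 and 37 °C. Aliquots were taken at 0, 2, 4, 6 and 24 h and centrifuged at 10,000 rpm for 10 min. Supernatants were stored at −20 °C, then analysed by an HPLC method that resolves BHI components from prodrug and activation byproducts; n = 3.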

[2] = Stability of the compound in simulated human gastric juices up to 1500 mins by HPLC analysis; assay type: ADME, Gastric juice; settings: 25 h
[3] = Stability of the compound in simulated human duodenal fluid up to 1500 mins by HPLC analysis; assay type: ADME; settings: 25 h
[4] = system: Caco-2; experiment: Apparent permeability from apical to basolateral side of human Caco2 cells; assay type: ADME, cell-based
How it was run: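 Transport measured across the epithelial monolayer. Samples were drawn from the acceptor reservoir at 0, 30, 60 and 120 min, and fresh buffer was added each time to keep the volume constant. The donor solution was sampled at 120 min. Caffeine was run in two wells in the apical-to-basolateral direction as a routine control.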

[5] = system: Clostridium perfringens; experiment: Prodrug activation in Clostridium perfringens assessed as prednisolone release under anaerobic conditions at 50 uM up to 24 hrs by HPLC analysis; assay type: organism-based
How it was run: (§1)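 C. perfringens grown overnight on brain heart infusion (BHI) agar, then colonies were suspended in BHI broth to OD600 0.9–1.1. Compound incubated in the suspension under anaerobic conditions, pH 7.4, 37 °C, with a no-bacteria BHI control. Aliquots taken at 0, 2, 4, 6 and 24 h and centrifuged at 10,000 rpm for 10 min. Supernatants were stored at −20 °C, then HPLC for prodrug and released parent drug (n = 3).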

[6] = system: Clostridium perfringens; experiment: Prodrug activation in Clostridium perfringens assessed as celecoxib release under anaerobic conditions at 50 uM up to 24 hrs by HPLC analysis; assay type: organism-based; how it was run: as §1

| SMILES | Stability [1] | Stability [2] | Stability [3] | Papp [4] | Drug metabolism [5] | Drug metabolism [6] |
| --- | --- | --- | --- | --- | --- | --- |
| CCCC1O[C@@H]2C[C@H]3[C@@H]4CCC5=CC(=O)C=C[C@]5(C)[C@H]4[C@@H](O)C[C@]3(C)[C@]2(C(=O)COC(=O)CCc2ccccc2[N+](=O)[O-])O1 (stereo not given in full) | Stable | Stable | Stable | impermeable | Not Active |  |
| Cc1ccc(-c2cc(C(F)(F)F)nn2-c2ccc(S(=O)(=O)NC(=O)Cc3ccccc3[N+](=O)[O-])cc2)cc1 | Stable | Stable | Stable | permeable |  |  |
| CCCC1O[C@@H]2C[C@H]3[C@@H]4CCC5=CC(=O)C=C[C@]5(C)[C@H]4[C@@H](O)C[C@]3(C)[C@]2(C(=O)COC(=O)Cc2ccccc2[N+](=O)[O-])O1 (stereo not given in full) | Stable | Stable | Stable | permeable | Active |  |
| C[C@]12C=CC(=O)C=C1CC[C@@H]1[C@@H]2[C@@H](O)C[C@@]2(C)[C@H]1CC[C@]2(O)C(=O)COC(=O)Cc1ccccc1[N+](=O)[O-] | Stable | Stable | Stable |  | Active |  |
| Cc1ccc(-c2cc(C(F)(F)F)nn2-c2ccc(S(=O)(=O)NC(=O)CCc3ccccc3[N+](=O)[O-])cc2)cc1 | Stable | Stable | Stable | permeable |  |  |
| Cc1ccc(-c2cc(C(F)(F)F)nn2-c2ccc(S(=O)(=O)NC(=O)CCc3ccccc3)cc2)cc1 | Stable |  |  |  |  | Not Active |
| C[C@]12C=CC(=O)C=C1CC[C@@H]1[C@@H]2[C@@H](O)C[C@@]2(C)[C@H]1CC[C@]2(O)C(=O)COC(=O)CCc1ccccc1[N+](=O)[O-] | Stable | Stable | Stable |  | Active |  |
| C[C@]12C=CC(=O)C=C1CC[C@@H]1[C@@H]2[C@@H](O)C[C@@]2(C)[C@H]1CC[C@]2(O)C(=O)COC(=O)CCc1ccccc1 | Stable |  |  |  | Not Active |  |

Reference: ChEMBL document CHEMBL2331264, “A nitrophenyl-based prodrug type for colorectal targeting of prednisolone, budesonide and celecoxib” (Bioorg Med Chem Lett, 2013)
